Converted amounts (≈) assume the structure as drawn. The source made the active and inactive calls. The rule behind the calls is not given here.
Experiments:
Rattus norvegicus [1] = assay: Unbound AUC (0 to 24 hrs) in rat plasma at 5 mg/kg, po administered as single dose; assay type: ADME, organism-based; conditions: in vivo
Method in brief: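 Rats (3/sex/dose) dosed orally once, 1 or 5 mg/kg as a 0.5% methylcellulose suspension.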

[2] = biological target: Muscarinic acetylcholine receptor M3 (Homo sapiens, UniProt P20309); assay: Agonist activity at human muscarinic acetylcholine receptor M3 expressed in CHO cells assessed as increase in calcium mobilization incubated for 10 mins by Fluo-8-AM dye based FLIPR assay; assay type: cell-based
Method in brief: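 Recombinant functional human M2–M5 assays, each run in agonist and PAM modes at concentrations up to 10 μM.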

[3] = Thermodynamic solubility of the compound in FeSSIF at pH 6.3; conditions: read-out: Therm_solubility
Brain [4] = assay: Unbound brain concentration in amphetamine-induced hyperlocomotion C57BL/6 mouse at 0.3 mg/kg, sc measured after 1 hr by LC-MS/MS analysis; assay type: ADME, organism-based; conditions: in vivo
Method in brief: (§1)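 Satellite group of C57BL/6 mice from the amphetamine-stimulated locomotor study, N = 2/dose at 0.32, 1 and 3.2 mg/kg. Dosed sc as a solution in 10/90 Cremophor/water. Unbound plasma and brain concentrations measured at T = 1 h.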

[5] = biological target: T1, Muscarinic acetylcholine receptor M1 (Rattus norvegicus, UniProt P08482); assay: Positive allosteric modulation of muscarinic acetylcholine receptor M1 in Sprague-Dawley rat brain hippocampal slices assessed as increase in carbachol-induced firing rate at CA1 pyramidal neurons after 10 mins by electrophysiology method
T1 sequence (P08482 whole entry): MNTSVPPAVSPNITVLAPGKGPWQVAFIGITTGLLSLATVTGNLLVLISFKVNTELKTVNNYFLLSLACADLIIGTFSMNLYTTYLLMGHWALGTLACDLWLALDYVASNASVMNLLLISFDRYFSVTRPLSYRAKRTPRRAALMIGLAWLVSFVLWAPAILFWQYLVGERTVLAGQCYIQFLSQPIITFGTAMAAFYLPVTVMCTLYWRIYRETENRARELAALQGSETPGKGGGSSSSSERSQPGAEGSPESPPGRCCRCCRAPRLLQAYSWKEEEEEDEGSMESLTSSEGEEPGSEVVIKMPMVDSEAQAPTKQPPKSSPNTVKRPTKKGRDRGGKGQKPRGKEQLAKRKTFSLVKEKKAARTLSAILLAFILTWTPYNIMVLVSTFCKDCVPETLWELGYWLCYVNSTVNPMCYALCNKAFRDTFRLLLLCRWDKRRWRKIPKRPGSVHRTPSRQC
Method in brief: (§2)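 Rat hippocampal slices; spontaneous action potentials recorded from CA1 pyramidal neurons, read as spike rate. Agonist mode has no carbachol; PAM mode uses an EC20 level of carbachol. Top concentration tested was 3 μM.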

[6] = Clearance in rat at 0.5 mg/kg, iv administered as single bolus dose; assay type: ADME, organism-based; conditions: in vivo
Method in brief: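 Rat, single IV bolus of 0.5 mg/kg as a solution in 20% HPBCD; observed plasma clearance.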

[7] = Oral bioavailability in rat at 2 mg/kg administered as single dose; assay type: ADME, organism-based; conditions: in vivo
[8] = Ratio of unbound AUC in iv or po dosed mouse brain to plasma; assay type: ADME, organism-based
Canis familiaris [9] = assay: Cholinergic toxicity in dog assessed as transient salivation at 5 mg/kg, po administered as single dose using spray dried dispersion formulation after 1 to 4 hrs; assay type: organism-based, Canis lupus familiaris; conditions: in vivo
Method in brief: (§3)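 Dog single oral dose escalation: 1/sex at 5 mg/kg for each formulation; 1 female at 15 mg/kg. Spray-dried dispersion: 23% drug loading with 0.5% methylcellulose and 100 mM citrate buffer. Clinical signs timed in approximate hours postdose; unbound plasma Cmax.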

[10] = biological target: T1, Muscarinic acetylcholine receptor M1; assay: Agonist activity at muscarinic acetylcholine receptor M1 in Sprague-Dawley rat brain hippocampal slices assessed as increase in firing rate at CA1 pyramidal neurons after 10 mins by electrophysiology method; method in brief: as §2
Brain [11] = assay: Unbound brain concentration in scopolamine-induced memory impairment Wistar rat model at 0.32 mg/kg, sc measured at 1.25 hrs post dose by LC-MS/MS analysis; conditions: in vivo
[12] = Cholinergic toxicity in po dosed rat administered as single dose after 1 to 1.5 hrs post dose; assay type: organism-based; conditions: in vivo
Method in brief: (§4)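 Rat single oral dose escalation, 3/sex/dose. 1 and 5 mg/kg as a 0.5% methylcellulose suspension; 15 and 45 mg/kg as a nanosuspension (1.25% w/v hydroxypropyl cellulose SL, 0.05% docusate sodium in water).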

Rattus norvegicus [13] = assay: Unbound AUC (0 to 24 hrs) in rat plasma at 15 mg/kg, po administered as single dose; assay type: ADME, organism-based; conditions: in vivo
Mus musculus [14] = assay: In vivo agonist activity at muscarinic acetylcholine receptor M1 in C57BL/6 mouse assessed as increase in IP1 accumulation in striatum at 1 to 10 mg/kg, sc measured after 2 hrs; assay type: organism-based
Method in brief: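 C57BL/6 mice dosed with compound or vehicle, then ex vivo striatal IP1 and free brain concentration (Cb,u) measured. Data points are individual mice.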

Rattus norvegicus [15] = assay: Unbound Cmax in rat plasma at 45 mg/kg, po administered as single dose; assay type: ADME, organism-based; conditions: in vivo
Rattus norvegicus [16] = assay: Cholinergic toxicity in rat at 1 to 5 mg/kg, po administered as single dose; assay type: organism-based; conditions: in vivo; method in brief: as §4
Mus musculus [17] = assay: Reversal of amphetamine-induced hyperlocomotion in C57BL/6 mouse assessed as decrease in total distance traveled at 0.3 to 3.2 mg/kg, sc pretreated for 30 mins followed by amphetamine dosing measured for 90 mins; assay type: functional, organism-based
Method in brief: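 C57BL/6 mice, D-amphetamine-stimulated locomotor activity. Compound at 0.32, 1 and 3.2 mg/kg sc as a solution in 10/90 Cremophor/water. Plasma and brain exposures from a satellite group (N = 2/dose) at 1 h.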

Canis familiaris [18] = assay: Cholinergic toxicity in dog assessed as soft stool at 5 mg/kg, po administered as single dose using spray dried dispersion formulation after 1.5 hrs; assay type: organism-based, Canis lupus familiaris; conditions: in vivo; method in brief: as §3
[19] = Unbound plasma concentration in iv or po dosed mouse; assay type: ADME, organism-based
Plasma [20] = assay: Unbound plasma concentration in amphetamine-induced hyperlocomotion C57BL/6 mouse at 1 mg/kg, sc measured after 1 hr by LC-MS/MS analysis; assay type: ADME, organism-based; conditions: in vivo; method in brief: as §1
[21] = Ratio of AUC in rat brain to plasma at 2 mg/kg, po or 0.5 mg/kg, iv administered as single bolus dose; assay type: ADME, organism-based; conditions: read-out: Ratio AUC
Method in brief: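 Brain/plasma ratio computed from AUC of total drug in brain and total drug in plasma.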

Plasma [22] = assay: Unbound plasma concentration in scopolamine-induced memory impairment Wistar rat model at 3.2 mg/kg, sc measured after 1.25 hrs by LC-MS/MS analysis; assay type: ADME, organism-based; conditions: in vivo
Method in brief: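 Rats from a satellite group of the scopolamine (0.32 mg/kg) Morris water maze study, N = 2/dose. Dosed sc as a solution in 20% hydroxypropyl β-cyclodextrin. Compound concentrations measured in plasma only at T = 1.25 h.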

Sequence of Muscarinic acetylcholine receptor M3 (P20309 whole entry): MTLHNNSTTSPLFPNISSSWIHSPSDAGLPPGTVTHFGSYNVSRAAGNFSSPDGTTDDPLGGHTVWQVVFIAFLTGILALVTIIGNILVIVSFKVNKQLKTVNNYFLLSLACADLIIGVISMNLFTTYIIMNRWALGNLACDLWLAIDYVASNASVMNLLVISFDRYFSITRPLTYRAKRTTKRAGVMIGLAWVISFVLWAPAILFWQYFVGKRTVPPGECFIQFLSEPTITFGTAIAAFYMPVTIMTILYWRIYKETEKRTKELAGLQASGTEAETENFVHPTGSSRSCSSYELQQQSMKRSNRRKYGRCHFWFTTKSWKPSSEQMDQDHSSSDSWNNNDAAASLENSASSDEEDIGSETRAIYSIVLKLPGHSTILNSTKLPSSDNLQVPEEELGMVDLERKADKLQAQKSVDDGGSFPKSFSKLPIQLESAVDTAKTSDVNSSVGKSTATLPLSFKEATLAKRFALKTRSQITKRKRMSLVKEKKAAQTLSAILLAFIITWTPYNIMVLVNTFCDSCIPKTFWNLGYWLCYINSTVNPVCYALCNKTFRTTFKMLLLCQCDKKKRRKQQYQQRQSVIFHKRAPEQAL

## Cc1cc2c(cc1Cc1ccc(-c3cocn3)cc1)C(=O)N([C@H]1CCOC[C@@H]1O)C2
Rattus norvegicus [1]
  fAUC: 4.927 µM·h
[2]
  EC50: > 10 µM
[3]
  solubility thermodynamic: 39.7 µg/mL (≈ 98.2 µM)
Brain [4]
  Drug uptake(free): 3.8 nM
[5]
  Activity: Dose-dependent effect
[6]
  clearance: 2.4 mL/min/kg
[7]
  bioavailability: 91%
[8]
  Kp uu: 0.3
Canis familiaris [9]
  Activity: Toxic
[10]
  Activity: Not Active
Brain [11]
  Drug uptake(free): 3.2 nM
[12]
  NOAEL: 15 mg/kg
Rattus norvegicus [13]
  fAUC: 20.609 µM·h
Mus musculus [14]
  Activity: Active
Rattus norvegicus [15]
  fCmax: 2.31 to 3.83 µM
Rattus norvegicus [16]
  Activity: Non-Toxic
Mus musculus [17]
  Activity: Active
Canis familiaris [18]
  Activity: Toxic
[19]
  fraction unbound: 0.013
Plasma [20]
  Cp(f): 46 nM
[21]
  Kp: 0.2
Plasma [22]
  Cp(f): 200 nM

— ChEMBL document CHEMBL4017487, “Design and Synthesis of γ- and δ-Lactam M1 Positive Allosteric Modulators (PAMs): Convulsion and Cholinergic Toxicity of an M1-Selective PAM with Weak Agonist Activity” (J Med Chem, 2017)
